# Published values of several laboratories.
# Protocols differ between the studies behind these lines.
# EGFR L861Q: Epidermal growth factor receptor (EGFR, Homo sapiens, UniProt P00533, L861Q)
# EGFR T790M: Epidermal growth factor receptor (EGFR, Homo sapiens, UniProt P00533, T790M)
# EGFR del747-752/P753S: Epidermal growth factor receptor (EGFR, Homo sapiens, UniProt P00533, del747-752/P753S)
# EGFR: Epidermal growth factor receptor (EGFR, Homo sapiens, UniProt P00533)
Structure (SMILES),target,effect on,action,method,tested at,measurement,value
Cc1ccc(NC(=O)c2ccc(C)c(C(F)(F)F)c2)cc1C#Cc1nn(C2CCC(O)CC2)c2ncnc(N)c12 (stereo not shown),EGFR L861Q,cell-free assay,,,10 µM,remaining signal,0%
C[C@H]1CCN(c2nccc(-c3cnn4ncccc34)n2)C1,EGFR T790M,binding,,,1 µM,remaining binding,76%
COc1ccc2c(O[C@@H]3C[C@H]4C(=O)N[C@]5(C(=O)O)CC5/C=C\CCCCC[C@H](NC(=O)OC5CCCC5)C(=O)N4C3)cc(-c3csc(NC(=O)C(C)C)n3)nc2c1C (stereo partly shown),EGFR del747-752/P753S,cell-free assay,,competition with immobilised ligand,1 µM,remaining binding,81%
Cc1cc(NC(=O)c2cccc3cc(-c4cccc5[nH]nc(N)c45)ccc23)ccc1F,EGFR,enzyme activity,inhibitor,,0.1 µM,activity vs control,103%
COc1cc(-c2cc(-c3ccc(N4CCNCC4)cc3)cnc2N)cc(OC)c1OC,EGFR L861Q,enzyme activity,inhibitor,,0.1 µM,inhibition,6%
COc1cc(-c2cn(C3CCc4c(F)cccc4N(CC(F)(F)F)C3=O)nn2)ccc1-n1cnc(C)c1 (stereo not shown),"Epidermal growth factor receptor (EGFR, Homo sapiens, UniProt P00533, A750P/del747-749)",cell-free assay,,competition with immobilised ligand,1 µM,remaining binding,100%
Nc1ncnc2occ(-c3ccc(NC(=O)Nc4cc(C(F)(F)F)ccc4F)cc3)c12,"Epidermal growth factor receptor (EGFR, Homo sapiens, UniProt P00533, del747-750/T751S)",cell-free assay,,,20 µM,remaining signal,27%
N[C@@H]1CCN(c2nccc(-c3cnn4ncccc34)n2)C1,"Epidermal growth factor receptor (EGFR, Homo sapiens, UniProt P00533, G719C)",binding,,,1 µM,remaining binding,83%
NS(=O)(=O)c1cc(NC(=O)C2(c3ccccc3Cl)CC2)ccc1Oc1cccc(Cl)c1,"Epidermal growth factor receptor (EGFR, Homo sapiens, UniProt P00533, G719S)",cell-free assay,,competition with immobilised ligand,1 µM,remaining binding,98%
CN(CCCC(F)(F)F)c1nccc(-c2cnn3ncccc23)n1,EGFR T790M,binding,,,1 µM,remaining binding,78%
Cc1ccc(C(=O)Nc2ccc(CN3CCN(C)CC3)c(C(F)(F)F)c2)cc1C#Cc1cnc2cccnn12,"Epidermal growth factor receptor (EGFR, Homo sapiens, UniProt P00533, del746-750)",cell-free assay,,,23.5 nM,remaining signal,64%
CC/C(=N\NC(=O)NCc1cccc(O)c1)c1ccc(O)c(C)c1O,"Epidermal growth factor receptor (EGFR, Homo sapiens, UniProt P00533, L858R/T790M)",enzyme activity,inhibitor,,0.1 µM,inhibition,0.1%
FC(F)(F)c1ccc2c(c1)nc(-c1cccnc1)n2C1CC1,EGFR del747-752/P753S,cell-free assay,,competition with immobilised ligand,1 µM,remaining binding,100%
Cc1cnc(NC2CCOCC2)nc1-n1cnc(C(=O)NC(CN)c2cc(F)cc(Cl)c2)c1 (stereo not shown),EGFR,enzyme activity,inhibitor,radiometric,1 µM,remaining activity,108%
C[C@H](c1ccnc(Nc2nc3ccc(-c4cc(N(C)C)ncn4)cc3[nH]2)c1)N1CCN(C(=O)CC(F)(F)F)CC1,EGFR L861Q,cell-free assay,,competition with immobilised ligand,0.1 µM,remaining binding,76%
CN(c1nccc(-c2cnn3ncccc23)n1)C1CC1,EGFR,binding,,,1 µM,remaining binding,100%
